Reference: ChEMBL document CHEMBL1156484, “Hot spots in prion protein for pathogenic conversion” (Proc Natl Acad Sci U S A, 2007)
Activity calls are given as the source filed them. The rule behind the calls is not given here.

What was measured:
[1] = Cytotoxicity against mouse GT1-7 cells at 1 uM; assay type: cell-based; conditions: gt1-7, 1 µM
cells [2] = assay type: functional, cell-based; conditions: Mus musculus, GT1-7
Mus musculus [3] = assay: Survival of intraventricularly dosed mouse infected with human transmissible spongiform encephalopathies agent Fukuoka1 at 250 ug/kg, after 70 to 98 days post-infection; assay type: functional
Procedure, shortened: (§1)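 4-week-old male ddY mice inoculated in the right temporal lobe with 20 μl of 10% FK-1 (Fukuoka-1) infected brain homogenate. Drug in 5% glucose/saline (10 mg/ml stock, 0.2-μm filtered) given at 250 μg/kg per day by intraventricular osmotic-pump infusion over the stated d.p.i. window. Vehicle-only controls. Mice examined daily for neurological signs; survival analysed by Kaplan–Meier.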

GT1-7 = assay: Effect on cellular form PrP expression in mouse GT1-7 cells; assay type: functional, cell-based
Procedure, shortened: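 Uninfected GT1-7 mouse neuronal cells (~2 × 10^5 per well) treated 15 h after plating, from 100 mM DMSO stocks diluted in medium (solvent control 0.1%), for 72 h. Lysates in Triton X-100/DOC buffer, normalized to 2 mg protein/ml. PrPC detected by Western blot with SAF32 antibody and ECL, then scanned.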

Mus musculus [4] = assay: Survival of intraventricularly dosed mouse infected with human transmissible spongiform encephalopathies agent Fukuoka1 at 250 ug/kg, after 42 to 70 days post-infection; assay type: functional; procedure, shortened: as §1
Mus musculus [5] = species: Mus musculus; assay: Binding affinity to recombinant mouse cellular form PrP (23-231)
cells [6] = assay type: functional, cell-based; conditions: Mus musculus, GT1-7, 72 h
Mus musculus [7] = species: Mus musculus; assay: Stabilization of recombinant mouse cellular form PrP (23-231) conformation at 10 uM

Row | SMILES | Activity [1] | IC50 (cells [2]) | further results
1 | O=C(Nc1ccc(NC(=O)c2cccc3ccccc23)cc1)c1cccc2ccccc12 | Toxic | > 100 µM | 
2 | C[C@]12CCC(=O)C=C1CC[C@@H]1[C@@H]2[C@@H](O)C[C@@]2(C)[C@H]1CC[C@]2(O)C(=O)COC(=O)CCC(=O)O [HYDROCORTISONE HEMISUCCINATE ANHYDROUS] | Toxic | > 100 µM | 
3 | CC(=O)[C@H]1CC[C@H]2[C@@H]3C[C@H](O)[C@@H]4C[C@H](O)CC[C@]4(C)[C@H]3CC[C@]12C | Toxic | > 100 µM | 
4 | O=C(Nc1ccc(Cc2ccc(NC(=O)C(Cl)(Cl)Cl)cc2)cc1)C(Cl)(Cl)Cl | Toxic | > 100 µM | 
5 | O=C(Nc1ccc(I)cc1C(=O)O)c1ccc(Cl)cc1 | Toxic | > 100 µM | 
6 | O=C(CN1CCCC1)Nc1ccc(Cc2ccc(NC(=O)CN3CCCC3)cc2)cc1 |  |  | Survival (Mus musculus [3]): 141.5 days; Activity (GT1-7): inactive; Survival (Mus musculus [4]): 132.3 days; Activity (Mus musculus [5]): 3.9 ×10⁻⁶ M; IC50 (cells [6]): 1.35 µM; Activity (Mus musculus [7]): Stable
7 | Cc1c(NC(=O)c2cccc(I)c2)ccc([N+](=O)[O-])c1C | Toxic | > 100 µM | 
8 | O=C(Nc1ccc2ccccc2c1)c1cccc(C(=O)Nc2ccc3ccccc3c2)c1 | Toxic | > 100 µM | 
9 | O=C(O)c1ccc(C(=O)O)c(C(=O)Nc2ccc3c(c2)-c2ccccc2C3)c1 | Toxic | > 100 µM | 
10 | CS(=O)(=O)O[C@H]1C[C@H](n2cc(F)c(=O)[nH]c2=O)O[C@@H]1CO | Toxic | > 100 µM | 
11 | Cc1nc2c(n1CCO)C(=O)c1nc(C)n(CCO)c1C2=O | Toxic | > 100 µM | 
12 | COc1ccccc1C(=O)c1c(C(=O)O)ccc2ccccc12 | Toxic | > 100 µM | 
13 | O=C(CN1CCOCC1)Nc1ccc(Cc2ccc(NC(=O)CN3CCOCC3)cc2)cc1 | Toxic | > 100 µM | 
14 | C=CCc1cc(/C=C2/C(=O)NC(=S)N(CC=C)C2=O)cc(OC)c1O | Toxic | > 100 µM | 
15 | Cc1ccc(S(=O)(=O)Nc2ccccc2N(C)S(=O)(=O)c2ccc(C)cc2)cc1 | Toxic | > 100 µM | 
16 | COc1ccc(C(=O)NNC(=O)c2ccc(OC)c(I)c2)cc1Br | Toxic | > 100 µM | 
17 | O=C(CCl)Nc1ccc(Cc2ccc(NC(=O)CCl)cc2)cc1 | Toxic | > 100 µM | 
18 | O=C(Nc1ccc(I)cc1)c1cccc(I)c1 | Toxic | > 100 µM | 
19 | O=C(N/N=C/c1cc(Cl)cc(Cl)c1O)c1cccc(I)c1 | Toxic | > 100 µM | 
20 | COc1ccc(C(=O)c2ccc(Br)c([N+](=O)[O-])c2)cc1C | Toxic | > 100 µM | 
21 | O=C(Nc1ccc(Cc2ccc(NC(=O)c3cccc([N+](=O)[O-])c3)cc2)cc1)c1cccc([N+](=O)[O-])c1 | Toxic | > 100 µM | 
22 | O=C(CN1CCCCC1)Nc1ccc(Cc2ccc(NC(=O)CN3CCCCC3)cc2)cc1 | Toxic | > 100 µM | 

Row | SMILES | Activity [1] | IC50 (cells [2]) | further results
23 | Cc1ccc(C(=O)Nc2cccc([N+](=O)[O-])c2C)cc1I | Toxic | > 100 µM | 
24 | O=C(O)/C=C/C(=O)Nc1ccc(Cc2ccc(NC(=O)/C=C/C(=O)O)cc2)cc1 | Toxic | > 100 µM | 
25 | O=S(=O)(c1cc(Cl)cc(Br)c1O)c1cc(Cl)cc(Br)c1O | Toxic | > 100 µM | 
26 | CC1CCCN(C(=O)Nc2ccc(Cc3ccc(NC(=O)N4CCCC(C)C4)cc3)cc2)C1 (configuration not stated) | Toxic | > 100 µM | 
27 | CCCCOC(=O)c1ccc2c(c1)C(=O)N(c1ccc(Oc3ccccc3)cc1)C2=O | Toxic | > 100 µM | 
28 | O=C(c1ccc(I)c([N+](=O)[O-])c1)c1ccc(I)c([N+](=O)[O-])c1 | Toxic | > 100 µM | 
29 | CCCCOC(=O)c1ccc(NC(=O)Nc2cc(C)ccc2C)cc1 | Toxic | > 100 µM | 
30 | CCN(CCO)CCNc1ccc(C)c2sc3ccccc3c(=O)c12 | Toxic | > 100 µM | 
31 | O=c1n(S(=O)(=O)c2ccc(Cl)cc2)c2ccccc2n1S(=O)(=O)c1ccc(Cl)cc1 | Toxic | > 100 µM | 
32 | Cc1ccc(N2C(=O)c3ccc(C(=O)OCC(C)C)cc3C2=O)cc1C | Toxic | > 100 µM | 
33 | O=C1C=CC(=O)N1c1ccc(Cc2ccc(N3C(=O)C=CC3=O)cc2)cc1 | Toxic | > 100 µM | 
34 | CC(=O)Nc1ccc(Cc2ccc(NC(C)=O)cc2)cc1 | Toxic | > 100 µM | 
35 | O=C(Nc1ccc(I)cc1)c1ccccc1I | Toxic | > 100 µM | 
36 | O=C(Nc1cc(Cl)c(Cl)cc1Cl)Nc1cc(Cl)c(Cl)cc1Cl | Toxic | > 100 µM | 
37 | Cc1sc(C(O)c2sc(C)c(C)c2I)c(I)c1C | Toxic | > 100 µM | 
38 | Cc1ccc(N2C(=O)c3ccc(C(=O)OCC(C)C)cc3C2=O)cc1Cl | Toxic | > 100 µM | 
39 | COc1ccc(C(=O)N=C2C=C(Br)C(=O)C(Br)=C2)cc1 | Toxic | > 100 µM | 
40 | O=C1C=CC(=O)N1c1ccc(Cc2ccc(N3C(=O)C=CC3=O)c(Cl)c2)cc1Cl | Toxic | > 100 µM | 
41 | CC(=O)CC(=O)Nc1ccc(Cc2ccc(NC(=O)CC(C)=O)cc2)cc1 | Toxic | > 100 µM | 
42 | COc1ccc(NC(=O)c2cc(Br)ccc2I)cc1Cl | Toxic | > 100 µM | 
43 | O=C(c1cccc(I)c1)c1cccc(I)c1 | Toxic | > 100 µM | 
44 | C=CCSC1=N/C(=C\c2ccccc2Br)C(=O)S1 | Toxic | > 100 µM | 
